# Insulin prom act: TRM-6 insulin promoter activation; TRM-6 cells (human fetal islet line), insulin promoter eGFP reporter, imaging; plate-scaled: unstimulated 0, stimulated control 100; activation, % at 2 µM; 0.81% of 130,000 active;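 active = activation at 2 µM above a set limit, confirmed on inspection of the cell images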;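 note: share of cells whose green reporter signal exceeds an intensity cutoff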
#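 Assay system: TRM-6 human fetal islet cells, insulin promoter–eGFP reporter; Also added: 0.75 µM tamoxifen as reporter inducer; Schedule: 15 h tamoxifen pre-treatment, 48 h compound treatment at 37 °C; Signal: fixed-cell fluorescence microscopy, eGFP plus Hoechst; Read-out: percent activation from GFP-positive cell fraction; Control set: stimulated and unstimulated wells.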
# Numbers without * were called inactive. Only a selection was taken, and hits are over-represented in it overall.
SMILES,Insulin prom act
COc1c(Br)cc(Br)cc1/C=C1/C(=O)N=C(N)N1C,0
Cc1cccc(N2CCN(C(=O)c3ccc(Cl)c(S(=O)(=O)N4CCc5ccccc5C4)c3)CC2)c1C,0
Cc1onc(CO)c1C(=O)Nc1nccs1,-9
O=C(Nc1cccnc1)c1cc(-c2ccc(Cl)cc2)on1,8
S=C1NCCc2ccccc2C1c1ccccc1Cl (configuration not stated),469*
COc1ccc(OC(C)C(=O)Nc2cccc(OC)c2)cc1 (configuration not stated),-8
CCc1ccccc1NC(=O)C1CC(c2ccc(F)cc2)=NO1 (configuration not stated),3
COc1ccccc1NC(=O)N1CCCC1C(=O)NCc1ccc2c(c1)OCO2 (configuration not stated),-3
COc1ccc(NC(=O)C2C3C=CC4(CN(Cc5cccnc5)C(=O)C24)O3)c(OC)c1 (configuration not stated),0
Cc1ccc(C(=O)OCn2ncc(Cl)c(Cl)c2=O)cc1,194*
O=C(COc1ccc([N+](=O)[O-])cc1)N/N=C/c1cc([N+](=O)[O-])ccc1N1CCOCC1,148
O=C(CCC(=O)NNC(=O)Cc1ccccc1)NCc1ccccc1,-73
C(=N\N1CCN(C2c3ccccc3-c3ccccc32)CC1)/c1cccs1,6
O=C(c1cc(S(=O)(=O)N2CCCCC2)ccc1N1CCOCC1)N1CCN(Cc2ccccc2)CC1,-7
O=C(Cn1c(=O)n(CCc2c[nH]c3ccccc23)c(=O)c2cccnc21)Nc1ccccc1F,2
C=CCn1c(SCC(=O)c2ccc(OC)cc2)nnc1-c1cc2cccc(OC)c2o1,-5
CCC(CC)C(=O)N=C1SC2CS(=O)(=O)CC2N1CCc1ccc(OC)cc1 (configuration not stated),0
O=C(Cc1ccccc1)N/N=C/c1ccc(-c2ccc([N+](=O)[O-])cc2)o1,0
COc1cc(NC(=O)COC(=O)c2ccc(C)c(S(=O)(=O)N3CCCCC3)c2)c(C)cc1[N+](=O)[O-],0
CCn1nnc2c(=O)oc3ccccc3c21,-3
Cn1c(-c2sc3cc(C(F)(F)F)cnc3c2-c2cccnc2)n[nH]c1=S,-6
O=C(NC(=S)NCc1ccccc1)c1cccnc1,-7
O=[N+]([O-])c1ccc(N=Cc2ccc(Br)c([N+](=O)[O-])c2)cc1,0
CCc1ccc(S(=O)(=O)/N=C2/C=C(Sc3ncn[nH]3)C(=O)c3ccccc32)cc1,169
COC(=O)CNc1ccc2c(c1)OCO2,393
SMILES,Insulin prom act
CC(C)(C)c1cc(NC(=O)CSc2nnc(N)s2)n(-c2ccccc2)n1,-6
CC1CCCC(C)N1C(=O)CSc1nnc(-c2cccs2)o1 (configuration not stated),3
CCOC(=O)N1CCC(=NNc2ccnc3cc(Cl)ccc23)CC1,558*
O=C(c1ccncc1)N1CCN(C(=O)c2cccs2)CC1,5
COC(CNC(=O)c1c[nH]c2ccc(S(=O)(=O)N3CCC4(CC3)OCCO4)cc2c1=O)OC,400*
CCn1c(SCC(=O)N2CCN(c3ccccc3)CC2)nnc1-c1ccncc1,6
CCCC1=C(C(=O)OCC)C(c2cc(Cl)cc(OC)c2OCC(=O)OCC)NC(=O)N1 (configuration not stated),-7
CC(C)(C)C(=O)C(Cc1ccccc1)n1cncn1 (configuration not stated),-3
CC(C)NC(=S)NC(=O)/C=C/c1cccc2ccccc12,7
COc1ccc(C(=O)N/N=C/c2ccc(OC)c(OS(=O)(=O)c3ccccc3)c2)cc1,-5
O=C(N1CCOCC1)N(Cc1ccco1)CC1CCCO1 (configuration not stated),-6
CN=c1sc2ccccc2n1CC(O)COCc1ccco1 (configuration not stated),-7
CCNC(=S)N/N=C(\C)c1ccc2c(c1)OCCO2,0
O=C(c1c[nH]c2ccc(S(=O)(=O)N3CCC4(CC3)OCCO4)cc2c1=O)N1CCOCC1,0
COc1ccccc1NC(=O)CC1C(=O)NCCN1C(=O)Nc1ccccc1 (configuration not stated),0
CC(C)(C)NC(=O)/C=C/c1ccc(C(F)(F)F)cc1,322*
Cc1c(Cl)cccc1NC(=O)CCC(=O)NNC(=O)c1ccco1,-8
CCN(c1ccc(N=Cc2c(O)n(Cc3ccc(OC)cc3)c(=O)c3ccccc23)cc1)C(C)C,471*
CCCCc1ccc(NC(=O)c2ccc(NS(C)(=O)=O)cc2)cc1,7
CN(C(=S)Nc1ccccc1)c1ccccc1,-7
CCN(CC)CCOc1cccc(C(C)C)c1,9
CC(=O)Nc1ccc(C(=O)Nc2ccc(S(=O)(=O)NCC3CCCO3)cc2)cc1 (configuration not stated),-6
CCOC(=O)c1c(NC(=O)CN2CCN(C(=O)c3ccco3)CC2)sc2c1CCCC2,319
O=C1C(C2=C(O)c3ccccc3C2=O)=Nc2ccccc21,440*
S=C1NCN(Cc2ccccc2)CN1C1CCCCC1,136
SMILES,Insulin prom act
CCN(C(=O)c1cn(C)c(=O)c2cc(OC)c(OC)cc12)c1ccccc1C,-81
O=C(CCCn1c(=O)[nH]c2cc(Cl)ccc2c1=O)NCCCN1CCN(c2ccc(F)cc2)CC1,267*
CCOc1ccccc1C(=O)N(Cc1cccs1)C1CCS(=O)(=O)C1 (configuration not stated),8
CC(NC(=O)CSc1nc(=O)cc(N)n1-c1ccccc1)c1ccccc1 (configuration not stated),-7
CCOC(=O)/C(C#N)=C1/C=CN(Cc2ccccc2)C=N1,-6
O=C(NCc1ccco1)C1CN(S(=O)(=O)c2ccccc2)CCN1S(=O)(=O)c1ccccc1 (configuration not stated),0
CC(=O)Nc1ccc(NC(=O)Cn2cnc3c(nnn3Cc3ccc(F)cc3)c2=O)cc1,0
COc1ccc(NS(=O)(=O)c2cccc(NC(=O)C34CCC(CC3)C4)c2)cc1,3
Cc1cccc(-n2c(CCc3ccccc3)nnc2SCC(=O)c2ccccc2)c1,213
Cc1ccccc1N1CC(C(=O)O)CC1=O (configuration not stated),-3
CC(=O)Nc1ccc(S(=O)(=O)N2CCC(C(=O)O)CC2)cc1,-6
N#CC1=C(N)C2=C(N3CCCCC3)CCCC2C1(C#N)C#N (configuration not stated),-6
CCOC(=O)NC(=S)Nc1c(C)n(C)n(-c2ccccc2)c1=O,0
Cc1cc(C)c2cc(CN(Cc3cccnc3)C(=O)c3ccc(F)cc3)c(Cl)nc2c1,130*
COc1ccccc1-c1nc(S(=O)(=O)c2ccc(Cl)cc2)c(N(C)C)o1,471*
CCc1cccc(C)c1NC(=O)C1CN(S(=O)(=O)c2ccccc2)CCN1S(=O)(=O)c1ccccc1 (configuration not stated),8
Cn1c(Nn2cnnc2)nc2ccccc21,121*
O=C(COC(=O)COc1ccccc1)NCc1ccccc1,0
O=[N+]([O-])c1ccc(N/N=C/c2sc(N3CCOCC3)nc2-c2ccccc2)c(S(=O)(=O)Nc2ccc(Cl)cc2)c1,488*
Cn1c(=O)c2c(ncn2CCCNC2=CC(C)(C)CC(=O)C2)n(C)c1=O,194
Cc1cccnc1NC(=O)COc1ccc2oc3c(c2c1)CCCC3,433*
CC(C)(C)NC(=O)Cn1nnc(-c2ccccc2NC(=O)c2cnccn2)n1,8
Cc1ccc(C(=O)Nc2ccc3c(c2)OCO3)cc1,5
Cc1ccc(NS(=O)(=O)c2cccc(C(=O)Nc3cc(C)on3)c2)cc1,369*
